Rows were chosen to be rich in hits. Some 2.4% of all compounds tested hit in one or more screens of this group.
Hck Nef HTS = inhibitors of Nef-activated human Hck kinase, primary screen, biochemical, Z-Lyte FRET, 384-well, Hck-YEEI; Tyrosine-protein kinase HCK (Homo sapiens), P08631; Recombinant Hck-YEEI plus Nef, Z-Lyte FRET kinase assay; inhibition, % at 20 µM; 220,000 compounds, 0.68% hits;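 active = Hck-Nef kinase inhibition above about 50%, limit read from the data; inactive = inhibition below that limit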;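 note: 0% = DMSO with Hck plus Nef and 100% = Hck alone without Nef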
Dynein cargo inh = inhibitors of GR-EGFP nuclear translocation, primary screen, dynein cargo transport inhibitor project, imaging, high-content, 3617.4 mouse cells; test concentration mostly 20 µM; stimulated with dexamethasone, 1 µM; hits give low values; z-score, hits read low; 220,000 compounds, 0.47% hits; AID 1381, 2008;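 active = plate z-score of nuclear minus cytoplasmic receptor signal below a set negative limit, without overly bright fluorescence or cell loss, cut at about -3.5 in these data, passing the limit was not always enough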;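 note: z-score of nuclear minus cytoplasmic ring GR-EGFP intensity difference per well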
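Buffer or medium: tet-free medium with charcoal-stripped serum / Also added: dexamethasone agonist, 1.0 µM final, for 30 min / Timing: induction 48 h, compound 1 h, agonist 30 min / Measured by: high-content fluorescence imaging after fixation / Read-out: nuclear-to-cytoplasmic GR-EGFP distribution per well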
zVAD death inh = inhibitors of zVAD-triggered necroptosis, primary screen, L929 cells | L929 zVAD necroptosis rescue, ATP luminescence, 24 h; with zVAD 60 µM | viability rescue, % at 10 µM | 220,000 compounds, 0.38% hits;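 active = activation, scaled between plate controls, above about 75%, limit read from the data; inactive = activation under that limit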;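 note: 0% = zVAD with DMSO and 100% = DMSO alone without zVAD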
TNF necrop inh = inhibitors of TNF-alpha triggered necroptosis, primary screen, cell-based, Jurkat FADD-/-, single concentration; Jurkat FADD-/- TNF necroptosis rescue, ATP luminescence, 24 h; 0 = TNF only, 100 = no-TNF cells; activation (protection from cell death), % at 10 µM; 220,000 compounds, 0.068% hits;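 active = activation, meaning protection from cell death, of at least 50% relative to plate controls; inactive = activation below 50%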;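 note: necroptosis triggered by 40 ng/mL TNF-alpha added together with compound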
Autophagy HCS = autophagy modulators in MEF cells, primary screen, imaging, high-content, MEF GFP-LC3. MEF GFP-LC3 puncta imaging; test concentration mostly 10 µM. calls only at 10 µM (by protocol). 190,000 compounds, 0.98% hits. AID 463193, 2010;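 active = percentage of spot-positive cells more than 3 SD above its plate mean, without a fluorescence outlier flag or 80% toxicity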;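 note: spot-positive cell cutoff set from DMSO-treated cells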
Mdm2 ligase inh = MDM2-luciferase reporter signal enhancers, primary screen, MDM2 E3 ligase inhibitor project, cell-based, luminescence, 1536-well; 210,000 compounds, 0.11% hits; E3 ubiquitin-protein ligase Mdm2 (Homo sapiens), Q00987; AID 1230, 2008; signal enhancement, % at 5 µM; cell-based MDM2 ubiquitination luciferase reporter, 2 h; 0 = plate control, 100 = twice control, blank-subtracted;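 active = signal enhancement of 30% or more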;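 note: luminescence tracks abundance of the self-degrading MDM2-luciferase fusion protein; higher signal means inhibition of MDM2 E3 ligase activity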
Target sequence (Q00987 whole entry, looked up, the tested form may be a part): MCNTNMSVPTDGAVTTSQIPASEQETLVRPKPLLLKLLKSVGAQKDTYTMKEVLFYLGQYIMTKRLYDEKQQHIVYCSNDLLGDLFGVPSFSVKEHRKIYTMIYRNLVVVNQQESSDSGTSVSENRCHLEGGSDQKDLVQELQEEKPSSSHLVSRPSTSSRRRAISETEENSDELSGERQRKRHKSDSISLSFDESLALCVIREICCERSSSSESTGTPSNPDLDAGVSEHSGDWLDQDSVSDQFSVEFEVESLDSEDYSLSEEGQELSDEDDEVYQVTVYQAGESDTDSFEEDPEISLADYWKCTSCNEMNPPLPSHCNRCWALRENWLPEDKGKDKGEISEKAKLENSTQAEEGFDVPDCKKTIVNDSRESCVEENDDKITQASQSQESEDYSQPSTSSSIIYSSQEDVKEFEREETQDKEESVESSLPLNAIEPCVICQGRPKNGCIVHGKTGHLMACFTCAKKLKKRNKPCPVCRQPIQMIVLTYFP
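test system = mammalian cells stably expressing self-ubiquitinating, self-degrading MDM2 E3–luciferase fusion | quantity = 2000 cells/well | incubation = cell settling 4 h, compound treatment 2 h, both 37 °C | signal = luminescence with SteadyLite reagent, 15 min at room temperature | evaluation = % enhancement relative to plate controls after blank subtraction | benchmarks = plate controls and plate blanks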
zVAD necrop conf = inhibitors of zVAD-triggered necroptosis in L929, confirmation, L929 cells, duplicate runs | shares compounds with zVAD death inh | 760 compounds, 16% hits | L929 zVAD-induced necroptosis rescue, ATP luminescence, 24 h | AID 463117, 2010 | activation (protection from necroptosis), % at 10 µM;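 active = mean protection from necroptosis of at least 50% over duplicate tests; inactive = mean protection below 50%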;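 note: 0% = cells with zVAD alone and 100% = vehicle cells without zVAD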
Numbers without * were called inactive; i = inactive; · = no result shown; ! = a repeat was not active.

SMILES	Hck Nef HTS	Dynein cargo inh	zVAD death inh	TNF necrop inh	Autophagy HCS	Mdm2 ligase inh	zVAD necrop conf
COc1ccc2sc(NC(=O)CC(C)C)nc2c1	0	-0.23	77*	4	i	0	7
CC(c1ccco1)N(C(=O)C12CC3CC(CC(C)(C3)C1)C2)c1ccccn1 (configuration not stated)	0	-0.14	1	-1	i	17	·
COc1ccc(C(=O)Nc2ccc(-c3nnn(CC(=O)NCc4ccco4)n3)cc2)cc1	17	0.23	77*	-4	·	·	36
O=c1c2cn[nH]c2nc(SCc2c(F)cccc2F)n1-c1ccc(Cl)cc1	0	0.1	-1	-1	i	-7	·
COc1cc(/C=N/Nc2ccccc2)ccc1OC(=O)c1cccs1	1	0.51	-1	3	i	-9	·
CS(=O)(=O)NCc1nnc(SCc2ccc(C(F)(F)F)cc2)o1	22	-1.6	0	7	·	·	·
O=C(Nc1ccc(Cl)cc1)N1N=CCC1c1ccccc1 (configuration not stated)	21	-0.46	79*	92*	·	-14	25
O=C(CN1CCN(Cc2ccccc2Cl)CC1)N/N=C/c1cccs1	31	-1	0	5	·	-5	·
O=C(NCCN1C(=O)C2C3C=CC(C3)C2C1=O)Nc1ccc(Br)cc1 (configuration not stated)	0	-1.4	76*	1	i	-10	2
N#Cc1c2c(c(NCCN3CCOCC3)n3c1nc1ccccc13)CCCC2	31	0.59	0	-1	i	-4	·
CCOc1cc(/C=N\NC(=O)Cc2ccccc2)ccc1OCC(=O)Nc1ccc(C)c(C)c1	13	-0.19	0	0	i	-4	·
Cc1ccc(NC(=S)NNC(=S)Nc2cccc(C(F)(F)F)c2)cc1	8	-0.9	76*	6	·	-10	5
Cc1c(Cl)cccc1NC(=O)Nc1cc(C(C)(C)C)nn1C	14	0.98	81*	10	·	-9	31
C=CCN1C=CC(=O)CC1	15	-0.65	0	1	·	2	·
CCC(Sc1nc2ccccc2c(=O)[nH]1)C(=O)Nc1ccc(C(C)=O)cc1 (configuration not stated)	16	1.6	-1	0	i	4	·
Cn1c(=O)c2[nH]c(N3CCN(c4ccccn4)CC3)nc2n(C)c1=O	20	-0.49	75*	3	i	-5	2
COc1cc(/C=N/Nc2nc3ccccc3[nH]2)cc(Br)c1OCC(=O)N(C)C	21	-0.5	75*	64*	i	-1	60*
C=CCOC(=O)c1cc(-c2ccc(/C=C3\C(=O)NC(=O)C(C#N)=C3C)o2)ccc1Cl	91*	-4.4*	0	-4	i	-4	·
COc1ccc(C(=O)/C(=C\c2ccco2)N2C=CC=CC2=C(C#N)C#N)cc1	5	0.1	97*	11	i	-15	28
CCC(=O)Nc1nc2cc(OC)ccc2s1	2	-0.23	88*	-2	i	-25	29
Cc1cccc(Nc2nnc(SCC(=O)NC(=O)Nc3ccc4c(c3)OCCO4)s2)c1	7	0.42	2	2	i	8	·
N#CCC(=O)N1CCN(C=O)CC1	20	-0.23	2	1	i	-12	·
O=C(Nc1nccs1)c1cccc(N2C(=O)C3C4C=CC(C4)C3C2=O)c1 (configuration not stated)	4	1.1	78*	11	i	-7	17
CCC(=O)Nc1nc2ccc3nc(C)sc3c2s1	10	-1	84*	0	i	-14	31
COc1cccc(NC(=O)Nc2cc(Cl)ccc2C)c1	16	1.6	77*	2	i	-15	0
SMILES	Hck Nef HTS	Dynein cargo inh	zVAD death inh	TNF necrop inh	Autophagy HCS	Mdm2 ligase inh	zVAD necrop conf
Cc1ccc(NC(=O)c2noc3c2CCCCC3)cc1	-2	-0.54	82*	2	i	-41	2
Cc1ccc(Cl)cc1NC(=S)N(CCCN1CCOCC1)Cc1ccco1	3	2.1	0	0	i	-1	·
Cc1cccc(N=c2oc3cc(O)ccc3cc2C(N)=O)c1	153*	-0.0027	83*	-4	i	-15	20
COc1ccccc1NC(=O)C1=C(C)Nc2ncnn2C1c1cccs1 (configuration not stated)	2	0.2	1	-1	i	-17	·
Cc1oc(-c2ccc(Cl)cc2)cc1C(=O)/C(C#N)=C/Nc1cccc(OC(F)(F)F)c1	11	0.19	1	0	·	-18	·
CCc1cc(C(=O)N=Nc2c(O)[nH]c3ccc([N+](=O)[O-])cc23)c2ccccc2n1	17	0.19	1	0	i	-7	·
O=C(Nc1ccc(Cl)c(Cl)c1)c1cccc(S(=O)(=O)NCc2cccnc2)c1	1	-1	77*	-5	i	-14	2
O=C(O)C1CC(=O)N(c2ccc(OCc3c(F)cccc3Cl)cc2)C1 (configuration not stated)	0	2.8	0	-2	i	-6	·
Cc1csc(NC(=O)CSc2nsc(SCC(=O)Nc3nc(C)cs3)c2C#N)n1	-1	-0.32	76*	-7	i	-3	53*
CCN1C(=O)/C(=C2/Sc3ccccc3N2CC)S/C1=N\c1ncn[nH]1	53*	-0.19	82*	-3	i	-3	5
COc1ccc(-n2cnc3ccccc32)cc1	-2	-0.71	80*	0	i	-22	38
COc1cc(/C=N/Nc2nc3ccccc3s2)cc([N+](=O)[O-])c1O	28	-0.29	76*	25	·	-10	1
O=C(CSC1=NCCN1)NC12CC3CC(CC(C3)C1)C2	0	-0.71	85*	-8	i	-5	2
COc1cc(/C=N/Nc2nc3ccccc3s2)ccc1OC(=O)c1ccccc1F	4	-1.2	75*	31	i	-1	75*
NS(=O)(=O)c1ccc(CNC(=O)c2csc3c2CCCC3)cc1	17	-0.12	9	1	i	-3	·
c1ccc(-n2cnc3cc(NCc4cccs4)ccc32)cc1	2	1.3	85*	-7	i	-40	45
COc1ccc(-n2cnc3cc(NCc4ccccn4)ccc32)cc1	-1	-0.84	78*	0	i	0	66*
COc1cc2oc(-c3ccc(O)cc3)cc(=O)c2c(OC)c1O	8	1.7	6	-2	·	·	·
C(=N\Nc1nc2ccccc2[nH]1)/c1cccs1	2	-0.33	26	12	i	-13	·

Screening data (PubChem BioAssay)
